# Test results reported in ChEMBL document CHEMBL3526072 (Drug Metab Dispos, 2011).
# Legend:
# [1] = system: Rattus norvegicus; assay: Ratio of compound AUC to verapamil AUC in Sprague-Dawley rat treated with 10 mg/kg, po of verapamil; format: ADME, organism-based; set-up: dose 10 mg/kg, route oral; details: in vivo
# [2] = system: Rattus norvegicus; assay: Ratio of compound AUC to verapamil AUC in streptozotocin-induced diabetes mellitus model of Sprague-Dawley rat treated with 10 mg/kg, po of verapamil; format: ADME, organism-based; set-up: dose 10 mg/kg, route oral; details: in vivo
# [3] = system: Liver; assay: Increase of CYP3A1 level in streptozotocin-induced diabetes mellitus model of Sprague-Dawley rat liver by Western blot analysis relative to wild type rat; format: ADME, tissue-based
# Summary of the method: (§1)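 Rats from the STZ 65 mg/kg i.p. protocol versus citrate-treated age-matched controls, day 35. Hepatic microsomes or duodenal and jejunal homogenates (20 µg protein) run on 10% SDS-PAGE and probed with mouse anti-rat CYP3A1 monoclonal and rabbit anti-rat CYP3A2 polyclonal antibodies; band densitometry expressed relative to controls; mean ± S.D., four rats.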
# [4] = Tmax in Sprague-Dawley rat at 10 mg/kg, po; format: ADME, organism-based; set-up: dose 10 mg/kg, route oral; details: in vivo
# [5] = AUC (0 to 90 mins) in streptozotocin-induced diabetes mellitus model of Sprague-Dawley rat portal vein plasma at 10 mg/kg, po; format: ADME, organism-based; set-up: time < 1.5 hr, dose 10 mg/kg, route oral
# [6] = system: Intestine; assay: Decrease of CYP3A1 level in streptozotocin-induced diabetes mellitus model of Sprague-Dawley rat intestine by Western blot analysis; format: ADME; summary of the method: as §1
# [7] = system: Intestine; assay: Decrease of CYP3A2 level in streptozotocin-induced diabetes mellitus model of Sprague-Dawley rat intestine by Western blot analysis; format: ADME; summary of the method: as §1
# [8] = AUC (0 to 90 mins) in Sprague-Dawley rat portal vein plasma at 10 mg/kg, po; format: ADME, organism-based; set-up: time < 1.5 hr, dose 10 mg/kg, route oral
# [9] = Cmax in streptozotocin-induced diabetes mellitus model of Sprague-Dawley rat portal vein plasma at 10 mg/kg, po; format: ADME, organism-based; set-up: dose 10 mg/kg, route oral
# [10] = Tmax in Sprague-Dawley rat portal vein plasma at 10 mg/kg, po; format: ADME, organism-based; set-up: dose 10 mg/kg, route oral
# [11] = Cmax in Sprague-Dawley rat portal vein plasma at 10 mg/kg, po; format: ADME, organism-based; set-up: dose 10 mg/kg, route oral
# [12] = Tmax in streptozotocin-induced diabetes mellitus model of Sprague-Dawley rat portal vein plasma at 10 mg/kg, po; format: ADME, organism-based; set-up: dose 10 mg/kg, route oral
# [13] = Tmax in streptozotocin-induced diabetes mellitus model of Sprague-Dawley rat at 10 mg/kg, po; format: ADME, organism-based; set-up: dose 10 mg/kg, route oral; details: in vivo
# [14] = system: Liver; assay: Increase of CYP3A2 level in streptozotocin-induced diabetes mellitus model of Sprague-Dawley rat liver by Western blot analysis relative to wild type rat; format: ADME, tissue-based; summary of the method: as §1
smiles,measurement,setting,value
COc1ccc(CCNCCCC(C#N)(c2ccc(OC)c(OC)c2)C(C)C)cc1OC.Cl (centres undefined),Ratio AUC,[1],0.69
same,Ratio AUC,[2],0.43
COc1ccc(CCN(C)CCCC(C#N)(c2ccc(OC)c(OC)c2)C(C)C)cc1OC (centres undefined),Activity,[3],50%
same,Tmax,[4],34 min
same,AUC(0-t) at 1.5 h,[5],7030 ng·h/mL
same,Activity,[6],Toxic
same,Activity,[7],Toxic
same,AUC(0-t) at 1.5 h,[8],1460 ng·h/mL
same,Cmax,[9],5830 ng/mL
same,Tmax,[10],37.5 min
same,Cmax,[11],1440 ng/mL
same,Tmax,[12],30 min
same,Tmax,[13],21.7 min
same,Activity,[14],151%
